Experimental data published in ChEMBL document CHEMBL1155832, “Design, synthesis, and biological evaluation of antiviral agents targeting flavivirus envelope proteins” (J Med Chem, 2008).

Legend:
Yellow fever virus [1] = experiment: Antiviral activity against IRES-luciferase tagged Yellow fever virus in BHK15 cells assessed as reduction of luciferase activity after 36 hrs; assay type: functional, organism-based; settings: BHK15, 36 h
[2] = Cytotoxicity against BHK15 cells assessed as cell viability after 36 hrs by MTT assay; assay type: cell-based, Mesocricetus auratus; settings: hamster, bhk15, 36 h
[3] = Therapeutic index, ratio of CC50 for BHK15 cells to EC50 IRES-luciferase tagged Yellow fever virus; assay type: cell-based; settings: hamster, read-out: Ratio CC50/EC50
Yellow fever virus [4] = experiment: Antiviral activity against IRES-luciferase tagged Yellow fever virus in BHK15 cells assessed as reduction of luciferase activity at 50 uM after 36 hrs; assay type: functional; settings: BHK15, 36 h
Outline: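 Primary screen of the YFV-IRES-Luc (YFV 17D reporter) infection at MOI 0.1 in confluent BHK-15 cells. Compound was given at a single 50 µM concentration for ~36 h at 37 °C, 5% CO2. Percent inhibition came from lysate firefly luciferase luminescence versus DMSO-treated infected cells. Over 50% inhibition counted as active.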

dengue virus type 2 = experiment: Antiviral activity against Dengue virus 2 16681 in BHK15 cells at 50 uM after 48 hrs by immunofluorescence assay; assay type: functional; settings: Dengue virus, 16681, BHK15, 48 h
Outline: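 Den-2 strain 16681 added to BHK monolayers at MOI 0.025 for 1 h at room temperature, then washed with PBS. Overlaid with MEM + 2.5% FBS containing compound at 50 µM and kept at 34 °C for 48 h. Fixed cells were stained with anti-dengue capsid antibody (2 h), a TRITC secondary and DAPI. Infected versus total cells were counted in three random fields per well to give percent inhibition.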

SMILES | EC50 (Yellow fever virus [1]) [µM] | CC50 [2] [µM] | selectivity ratio [3] | inhibition at 50 µM (Yellow fever virus [4]) [%] | inhibition at 50 µM (dengue virus type 2) [%]
C/C(=N\NC(=N)N)c1ccc(NC(=O)Nc2ccc(/C(C)=N/NC(=N)N)cc2)cc1 | 13 | 398 | 30.6 |  | 
c1ccc(-c2cc(-c3ccccc3)[nH]n2)cc1 | 44 | 123 | 2.8 |  | 
COC(=O)c1sc(-c2ccc(Cl)cc2)nc1C(Br)Br | 0.9 | 153 | 170 | 99 | 99
COC(=O)c1sc(-c2ccc(Cl)cc2)nc1C | > 50 |  |  |  | 
Nc1ccccc1SCc1csc(-c2cccnc2)n1 | > 50 |  |  |  | 
COC(=O)c1sc(N(Cc2ccc(C(C)=O)cc2)Cc2ccc(C(C)=O)cc2)nc1C | 25 | 200 | 8 |  | 
CC(=O)c1ccc(CN(Cc2ccc(C(C)=O)cc2)c2nc(C)c(C(=O)NCc3ccc(Cl)cc3Cl)s2)cc1 | > 50 |  |  |  | 
COC(=O)c1sc(N(Cc2ccc(C(C)=O)cc2)C(C)=O)nc1C | > 50 |  |  |  | 
Nc1ccccc1SCc1csc(-c2ccc(Cl)cc2)n1 | 31 | 61 | 2 |  | 
COC(=O)c1sc(-c2ccncc2)nc1C | > 50 |  |  |  | 
Cc1nc(-n2nc(-c3ccccc3)cc2-c2ccccc2)sc1C(=O)Oc1ccc(I)cc1 | > 50 |  |  |  | 
Cc1nc(-n2nc(-c3ccccc3)cc2-c2ccccc2)sc1C(=O)NCc1ccc(Cl)c(Cl)c1 | 5 | 186 | 37 |  | 
Cc1nc(-n2nc(-c3ccccc3)cc2-c2ccccc2)sc1C(=O)/C=C/c1ccc(Cl)c(Cl)c1 | 51 | 70 | 1.37 |  | 
Nc1ccccc1SCc1csc(-c2ccccc2)n1 | 46 | 119 | 2.6 |  | 
Nc1ccc(SCc2csc(-c3ccccc3Cl)n2)cc1 | 40 | 131 | 3.2 |  | 
COC(=O)c1sc(NC(=O)Nc2ccc(/C(C)=N/NC(N)=O)cc2)nc1C | > 50 |  |  |  | 
CC(=O)c1ccc(NC(=O)Nc2nc(C)c(C(=O)NCc3ccc(Cl)cc3Cl)s2)cc1 | > 50 |  |  |  | 
Cc1nc(-n2nc(-c3ccccc3)cc2-c2ccccc2)sc1C(=O)OCC12CC3CC(CC(C3)C1)C2 | > 50 |  |  |  | 
Cc1csc(-c2ccc(Cl)cc2)n1 | > 50 |  |  |  | 
C/C(=N\NC(N)=O)c1ccc(NC(=O)Nc2nc(C)c(C(=O)NCc3ccc(Cl)cc3Cl)s2)cc1 | > 50 |  |  |  | 

SMILES | EC50 (Yellow fever virus [1]) [µM] | CC50 [2] [µM] | selectivity ratio [3] | inhibition at 50 µM (Yellow fever virus [4]) [%] | inhibition at 50 µM (dengue virus type 2) [%]
C/C(=N\NC(=N)N)c1ccc(NC(=O)Nc2nc(C)c(C(=O)NCc3ccc(Cl)cc3Cl)s2)cc1 | 37.6 | 154 | 4.1 |  | 
Cc1nc(-c2ccc(Cl)cc2)sc1C(=O)OCC12CC3CC(CC(C3)C1)C2 | > 50 |  |  |  | 
Cc1nc(-n2nc(-c3ccccc3)cc2-c2ccccc2)sc1C(=O)OC(C)C | > 50 |  |  |  | 
Nc1ccc(SCc2csc(-c3ccccc3)n2)cc1 | 37 | 155 | 4.2 |  | 
Nc1ccc(SCc2csc(-c3cccnc3)n2)cc1 | > 50 |  |  |  | 
Clc1ccc(-c2nc(CSc3cccc(Cl)c3)cs2)cc1 | > 50 |  |  |  | 
CCOC(=O)c1sc(-n2nc(-c3ccccc3)cc2-c2ccccc2)nc1C | > 50 |  |  |  | 
ClCc1csc(-c2ccc(Cl)cc2)n1 | > 50 |  |  |  | 
Cc1nc(-n2nc(-c3ccccc3)cc2-c2ccccc2)sc1C(=O)O | > 50 |  |  |  | 
Cc1nc(-c2ccc(Cl)cc2)sc1C(=O)NCc1ccc(Cl)c(Cl)c1 | > 50 |  |  |  | 
Nc1ccccc1SCc1csc(-c2ccccc2Cl)n1 | 46 | 133 | 2.9 |  | 
COC(=O)c1sc(NC(=O)Nc2ccc(/C(C)=N/NC(=N)N)cc2)nc1C | > 50 |  |  |  | 
Cc1nc(-n2nc(-c3ccccc3)cc2-c2ccccc2)sc1C(=O)OCc1ccc(I)cc1 | > 50 |  |  |  | 
CC(=O)c1ccc(NC(=O)Nc2nc(C)c(C(=O)NCc3ccc(Cl)c(Cl)c3)s2)cc1 | 37 | 138 | 3.7 |  | 
COC(=O)c1sc(-c2ccccc2)nc1C | > 50 |  |  |  | 
CC(=O)c1ccc(NC(=O)Nc2nc(C)c(C(=O)O)s2)cc1 | > 50 |  |  |  | 
Nc1ccc(SCc2csc(-c3ccc(Cl)cc3)n2)cc1 | 29 | 151 | 5.2 |  | 
CCCCCCCCOC(=O)c1sc(-n2nc(-c3ccccc3)cc2-c2ccccc2)nc1C | > 50 |  |  |  | 
COC(=O)c1sc(NC(=O)Nc2ccc(C(C)=O)cc2)nc1C | 13.9 | 155 | 11.2 |  | 
